# The list is not random: actives were taken first. Their share in the collection is about 2.7%.
# NR2E3 ag-1 = NR2E3 (human) agonism; GST-NR2E3/biotin-RetCOR TR-FRET, 1536-well; inhibition of corepressor binding, % at 4.78 µM; AID 2300; hit rate 0.12% among 320,000;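 active = percent inhibition above the cutoff of mean plus 3 SD of all tested compounds, set per screening campaign, cut at about 20% in these data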
#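 System: GST-tagged NR2E3 plus biotinylated RetCOR corepressor; Buffer or medium: pH 7.5 Tris-based buffer; Probe or stimulus: RetCOR corepressor, biotinylated, 7 nM; Doses: compound at 4.8 µM, single dose; Schedule: 5 h incubation at 4 °C; Technique: time-resolved FRET; Evaluation: percent inhibition of TR-FRET ratio; Replication: one well per compound, singlicate testing.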
# PG9 Ab binder = PG9 antibody binding by small molecule. hit rate 0.43% among 360,000. TR-FRET gp120-PG9 antibody binding. inhibition, % at 6.7 µM; in the data active = inhibition above about 8.5%
# MC4R antagonist = antagonists of human melanocortin 4 receptor (MC4R); P32245; MC4R-expressing cells, MTII-stimulated cAMP, LANCE TR-FRET; inhibition, % at 6.5 µM; hit rate 0.48% among 360,000;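 active = inhibition above its plate's cutoff, the mean of tested wells on that plate plus 3 SD, cut at about 29% in these data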
# Target sequence (P32245 whole entry, looked up): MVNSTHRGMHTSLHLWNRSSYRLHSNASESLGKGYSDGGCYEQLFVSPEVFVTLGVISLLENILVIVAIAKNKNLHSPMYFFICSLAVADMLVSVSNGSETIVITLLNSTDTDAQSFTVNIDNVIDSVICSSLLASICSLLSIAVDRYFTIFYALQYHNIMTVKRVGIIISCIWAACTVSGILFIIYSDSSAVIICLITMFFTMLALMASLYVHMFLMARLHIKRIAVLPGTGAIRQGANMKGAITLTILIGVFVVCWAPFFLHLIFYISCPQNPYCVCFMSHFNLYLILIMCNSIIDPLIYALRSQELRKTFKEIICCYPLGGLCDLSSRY
#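 Assay system: human MC4R-expressing U2OS cells; reagent: Melanotan II stimulation of cells; dosing: 6.5 µM single dose; timing: compound 30 min, challenge 1 h, detection 1 h; signal: TR-FRET cAMP assay; replicates: one well per compound, no replicates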
# NR1D1 modulator = modulators of human Rev-erb alpha DNA binding. activity, % at 10 µM. Rev-erbα–FITC-DNA binding, fluorescence polarization, 90 min. hit rate 0.79% among 370,000. P20393;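 active = activity above about 14%, limit read from the data; passing the limit was not always enough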
# NR2E3 ag-2 = agonists of human NR2E3 nuclear receptor; hit rate 0.35% among 360,000; CHO-S Gal4-NCOR/VP16-NR2E3 two-hybrid, luciferase; inhibition of corepressor binding, % at 3.98 µM; Q9Y5X4;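 active = inhibition above the mean of all tested compounds plus 3 SD, cut at about 70% in these data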;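 also: higher means lower luciferase signal from less NR2E3 corepressor binding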
# MC4R barr agon = agonists of human melanocortin 4 receptor (MC4R) beta-arrestin; P32245; U2OS MC4R beta-arrestin complementation, luminescence; percent of melanotan II response, DMSO zero; activation, % at 8.9 µM; hit rate 0.98% among 360,000; AID 540308;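 active = activation above a per-plate cutoff, the mean activation of sample wells on that plate plus 3 SD, cut at about 8% in these data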
# NR2E3 ag conf = NR2E3 agonism confirmed in two-hybrid assay; shares compounds with NR2E3 ag-2; CHO-S mammalian two-hybrid NR2E3-NCOR, luciferase luminescence; inhibition, % at 3.98 µM; hit rate 51% among 2,300; AID 624378;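 active = average inhibition above a cutoff equal to the mean inhibition of all tested compounds plus one SD, cut at about 70% in these data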
# VP16 counter = reduces GAL4-VP16 reporter signal in NR2E3 counterscreen; inhibition, % at 3.98 µM; shares compounds with NR2E3 ag-2; hit rate 29% among 2,300; CHO-S GAL4-VP16 luciferase reporter, luminescence;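 active = mean inhibition above a cutoff equal to the average over all tested compounds plus one standard deviation, cut at about 70% in these data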;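 also: luciferase from a UAS reporter driven by GAL4-VP16 transactivation; higher means less reporter light so more repression of VP16 activity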
# Hits are given with their value; . = inactive; / = not tested or not shown.
SMILES,NR2E3 ag-1,PG9 Ab binder,MC4R antagonist,NR1D1 modulator,NR2E3 ag-2,MC4R barr agon,NR2E3 ag conf,VP16 counter
Cc1cc(NC(=O)c2ccccc2)n(C)n1,.,.,.,.,.,.,/,/
COc1cccc(/C=N/NC(=O)c2nc(-c3ccccc3)cc(-c3ccccc3)n2)c1,.,.,.,.,.,.,/,/
CCn1c2ccccc2c2cc([N+](=O)[O-])ccc21,.,.,.,.,.,.,/,/
COc1cccc(COc2cc3ccccc3nc2C)c1,.,.,.,.,73,.,94,76
Cc1cccc(C(=O)N[C@H](C(=O)Nc2ncc(C)s2)C(C)C)c1,.,.,.,.,85,.,98,.
COc1cccc(C(=O)Nc2nc3c(c(=O)[nH]2)CCCC3)c1,.,.,.,.,.,.,/,/
CCCSc1nc(=O)n2cc(C)ccc2n1,.,.,.,.,.,.,/,/
Nc1c(NCCCN2CCOCC2)c2ccccc2oc1=O,.,/,.,.,.,.,/,/
CCc1ccc(C2C(C#N)=C(N)SC(N)=C2C#N)s1,.,/,.,/,.,.,/,/
O=C(O)c1cccc(Cn2c(Cl)c(/C=N/Nc3ccccc3)sc2=O)c1,.,/,.,/,.,.,.,.
CN(c1ccccc1)S(=O)(=O)c1cccc(NC(=O)c2ccncc2)c1,.,.,.,.,.,.,.,.
CC(C)Cn1c(N)c(C(=O)COC(=O)CC23CC4CC(CC(C4)C2)C3)c(=O)n(C)c1=O,.,.,.,.,94,.,93,76
COC(=O)c1cc2sccc2n1Cc1nc(-c2ccc(OC)cc2)oc1C,.,.,.,.,.,.,/,/
COc1ccc(CCNC(=O)Cn2c(=O)n(-c3ccc(F)cc3F)c(=O)c3sccc32)cc1OC,.,.,.,.,.,.,/,/
CCCCC(=O)N/N=C/c1ccc(Sc2cccc3cccnc23)o1,.,.,.,.,86,.,.,.
Cc1nn(C)c(C)c1/C=C/C(=O)c1ccc(Cl)cc1Cl,.,.,.,.,75.7,.,99.6,85.0
O=S(=O)(c1cc(F)ccc1F)N1CCN(c2ncnc3ccccc23)CC1,/,.,.,.,88,.,92,74
O=C(CSc1nnnn1-c1ccc2c(c1)OCCO2)Nc1nc2c(s1)CCCC2,.,.,.,.,96,.,98,.
Cc1csc2ncnc(N3CCN(S(=O)(=O)c4cccc(C(F)(F)F)c4)CC3)c12,.,.,.,.,94,.,97,90
COc1ccc(OC)c(CCNC(=O)Cn2nc(C)c3c(C)n(-c4ccc(C)cc4)nc3c2=O)c1,.,.,.,.,73.9,.,.,.
CS(=O)(=O)Nc1ccc(C(=O)Nc2ccc(S(=O)(=O)Nc3nccs3)cc2)cc1,.,.,.,.,.,.,/,/
CC1(Cc2ccc(OC(F)(F)F)cc2)C(=O)Nc2ccc(S(=O)(=O)NC3CCCCC3)cc21 (centres undefined),/,.,.,.,85,.,.,.
CNC(=S)NCCc1ccc(OC)cc1,.,.,.,.,.,.,/,/
CC1(C(=O)Nc2ccc3c(c2)OCO3)CCN1C(=O)Cc1ccc(-c2ccccc2)cc1 (centres undefined),/,.,.,.,94,.,97,84
Cc1ccc(/C=N/NS(=O)(=O)c2ccc([N+](=O)[O-])cc2)o1,.,.,.,.,.,.,/,/
SMILES,NR2E3 ag-1,PG9 Ab binder,MC4R antagonist,NR1D1 modulator,NR2E3 ag-2,MC4R barr agon,NR2E3 ag conf,VP16 counter
CC(=O)Nc1sc2c(c1C#N)CCC(C)C2 (centres undefined),.,.,.,.,.,.,/,/
CC(=NNC(=S)N1CC2CCC(CC2)C1)c1ccccn1,/,.,.,.,87,.,.,.
CC[C@H](C)C(=O)O[C@H]1C[C@@H](C)C=C2C=C[C@H](C)[C@H](CC[C@@H]3C[C@@H](O)CC(=O)O3)[C@H]21,.,.,.,.,.,.,.,.
CN(C)c1nc(=NCc2ccco2)ss1,.,/,.,/,76,.,.,.
CC(Oc1ccc(-c2ccccc2)cc1)C(=O)N/N=C/c1cccnc1 (centres undefined),.,.,.,.,.,.,/,/
CCN(CC)S(=O)(=O)c1ccc(NC(=O)Nc2cccc(C(F)(F)F)c2)cc1,.,.,.,.,.,.,74.7,.
CCCCC1=CC2=C(c3ccco3)C(=O)C(C)(OC(=O)c3ccc(OC)cc3)C(=O)C2=CN1CC1CC1 (centres undefined),.,.,.,.,.,.,/,/
CCCOC(=O)c1ccc(OCC(O)Cn2c(C)nc3ccccc32)cc1 (centres undefined),/,.,.,.,.,.,.,.
Cc1cc(C)n2nc(SCc3cccc(S(=O)(=O)N(C)C)c3)nc2n1,.,.,.,.,.,.,/,/
COc1cc(OC)c(NC(=O)C2CCN(S(=O)(=O)c3ccc4c(c3)CC(C)N4C(C)=O)CC2)cc1Cl (centres undefined),.,.,.,.,.,.,/,/
Cc1cc(Br)ccc1NC(=O)CN(C)C(=O)C1CCN(c2ncnc3sc(C)c(C)c23)CC1,/,.,.,.,.,.,.,.
Cc1csc(NC(=O)CSCC(=O)O)c1-c1nc2ccccc2s1,.,.,.,.,.,.,.,.
CN(C)S(=O)(=O)N1CCC(Oc2cccc(C(=O)NC3CCCCC3)c2)CC1,.,.,.,.,.,.,.,.
COc1cc(CO)c(Br)cc1OCC(N)=O,.,.,.,.,.,.,/,/
Cc1ccc(-n2sc3cc(F)ccc3c2=O)c(C)c1,/,.,.,.,.,8.8,.,.
CC[n+]1c(/C=C2\Sc3ccccc3N2C)ccc2cccc(C)c21,/,.,.,/,86.2,.,99.8,80.7
CC(CN1C(C)CCCC1C)OC(=O)c1ccc(F)cc1 (centres undefined),.,.,.,.,.,.,/,/
CCOc1cc(S(=O)(=O)NCc2ccncc2)ccc1Cl,.,.,.,.,88,.,97,87
CCOc1ccc(S(=O)(=O)NCc2ccncc2)cc1,.,.,.,.,92,.,95,90
COCCN1CCN(C(=O)c2ccc3nc(Cc4ccc(OC)c(OC)c4)oc3c2)CC1,.,.,.,.,.,.,.,.
O=C(Nc1ccccc1C(=O)NCc1ccccc1)c1ccccc1Br,.,.,.,.,.,.,/,/
CC1=C(C(=O)NC2CCCc3c2cnn3-c2ccc(F)cc2F)OCCO1 (centres undefined),.,.,.,.,.,.,.,.
